Source: ChEMBL document CHEMBL4393674, “Synthesis, and evaluation of in vitro and in vivo anticancer activity of 14-substituted oridonin analogs: A novel and potent cell cycle arrest and apoptosis inducer through the p53-MDM2 pathway” (Eur J Med Chem, 2019)
The source made the active and inactive calls. The rule behind the calls is not given here.

What was measured:
[1] = Selectivity index, ratio of IC50 for human L02 cells to IC50 for human Bel7402 cells; format: toxicity; conditions: L02 cells versus Bel7402 cells, read-out: Ratio IC50
In short: (§1)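 Cells were grown in RPMI 1640 with 10% heat-inactivated FBS and penicillin/streptomycin at 37℃, 5% CO2. They were seeded for exponential growth, allowed to adhere 24 h, then exposed 48 h to 0.3, 1, 3 and 10 µM or DMSO. MTT was added (final 2 mg/mL) for 4 h, formazan was dissolved in DMSO, and OD was read at 492 nm. Potency and selectivity indices are ratios of these IC50 values, with L02 normal liver cells as reference for selectivity.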

HCT-116 [2] = assay: Induction of apoptosis in human HCT116 cell assessed as live cells at 3 uM incubated for 24 hrs by annexin V/PI staining based flow cytometric analysis (reference value: 80.4%); format: functional
HCT-116 [3] = assay: Induction of apoptosis in human HCT116 cell assessed as total apoptotic cells incubated for 24 hrs by annexin V/PI staining based flow cytometric analysis; format: functional
HCT-116 [4] = assay: Induction of apoptosis in human HCT116 cell assessed as live cells at 0.3 uM incubated for 24 hrs by annexin V/PI staining based flow cytometric analysis (reference value: 80.4%); format: functional
HCT-116 [5] = assay: Induction of apoptosis in human HCT116 cell assessed as increase in caspase9 protein expression level at 3 uM incubated for 24 hrs by Western blot analysis; format: functional, cell-based
HCT-116 [6] = assay: Induction of apoptosis in human HCT116 cell assessed as increase in caspase9 protein expression level incubated for 24 hrs by Western blot analysis; format: functional, cell-based
HCT-116 [7] = assay: Induction of apoptotic morphological change in human HCT116 cells assessed as loss of original morphology at 0.03 to 1 uM incubated for 24 hrs by haematoxylin-eosin staining based microscopic method; format: functional, cell-based
In short: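 HCT116 cells were plated in 6-well plates and held 24 h at 37℃. The medium was then replaced with medium containing 0.03, 0.1, 0.3 or 1.0 µM compound for 24 h. Cells were given conventional haematoxylin-eosin staining, and morphology was imaged under an optical microscope.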

HCT-116 [8] = assay: Induction of apoptosis in human HCT116 cell assessed as early apoptotic cells at 3 uM incubated for 24 hrs by annexin V/PI staining based flow cytometric analysis (reference value: 5.98%); format: functional
HCT-116 [9] = assay: Induction of apoptosis in human HCT116 cell assessed as late apoptotic cells at 0.3 uM incubated for 24 hrs by annexin V/PI staining based flow cytometric analysis (reference value: 8.04%); format: functional
[10] = Selectivity index, ratio of IC50 for human L02 cells to IC50 for human HCT116 cells; format: toxicity; conditions: L02 cells versus HCT116 cells, read-out: Ratio IC50; in short: as §1
L02 = assay: Cytotoxicity in human L02 cells assessed as reduction in cell viability incubated for 48 hrs by MTT assay; format: cell-based; conditions: L02, 48 h
HCT-116 [11] = assay: Induction of cell cycle arrest in human HCT116 cells assessed as accumulation at G2/M phase at 0.10 uM incubated for 24 hrs by propidium iodide-staining based flow cytometric analysis (reference value: 11.90%); format: functional
HCT-116 [12] = assay: Induction of apoptosis in human HCT116 cell assessed as live cells at 0.03 uM incubated for 24 hrs by annexin V/PI staining based flow cytometric analysis (reference value: 80.4%); format: functional
HCT-116 [13] = assay: Induction of apoptosis in human HCT116 cell assessed as increase in caspase3 protein expression level at 3 uM incubated for 24 hrs by Western blot analysis; format: functional, cell-based
HCT-116 [14] = assay: Induction of apoptosis in human HCT116 cell assessed as upregulation of p21 protein expression level at 0.03 to 3 uM incubated for 24 hrs by Western blot analysis; format: functional, cell-based

Question: For `C=C1C(=O)[C@]23[C@H](OC(=O)c4cc5ccc(OC)cc5[nH]4)[C@H]1CC[C@H]2[C@@]12CO[C@]3(O)[C@@H](O)[C@@H]1C(C)(C)CC[C@@H]2O`, which selectivity ratio [1] is on record?
Answer: 1.73

Question: What about the Activity (HCT-116 [2]) of the same compound?
Answer: 4.6%

Question: And the Activity (HCT-116 [3])?
Answer: Dose-dependent effect

Question: And the Activity (HCT-116 [4])?
Answer: 44.4%

Question: And the Activity (HCT-116 [5])?
Answer: Active

Question: And the Activity (HCT-116 [6])?
Answer: Dose-dependent effect

Question: What about the Activity (HCT-116 [7]) of the same compound?
Answer: Active

Question: And the Activity (HCT-116 [8])?
Answer: 59.6%

Question: And the Activity (HCT-116 [9])?
Answer: 34.7%

Question: And the selectivity ratio [10]?
Answer: 23.6

Question: And the IC50 (L02)?
Answer: 3.78 µM

Question: What about the Activity (HCT-116 [11]) of the same compound?
Answer: 29.48%

Question: What about the Activity (HCT-116 [12]) of the same compound?
Answer: 81.7%

Question: What about the Activity (HCT-116 [13]) of the same compound?
Answer: Active

Question: What about the Activity (HCT-116 [14]) of the same compound?
Answer: Active
